Experimental data: ChEMBL document CHEMBL2146474, “Synthesis and evaluation of the anti-proliferative and NF-κB activities of a library of simplified tylophorine analogs” (Bioorg Med Chem, 2012)
Activity calls are given as the source filed them. The rule behind the calls is not given here.

Key:
MCF7 [1] = experiment: Growth inhibition in human MCF7 cells after 72 hrs by alamar blue assay; assay type: functional; settings: MCF7, 72 h
How it was run: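 MCF-7 cells from exponential-phase culture re-suspended in RPMI1640 with 10% FBS, adjusted to 10⁵ cells/mL and plated in 96-well plates. Compounds from 10 mM DMSO stocks were added in fresh medium across varying concentrations. Cells were grown a further 72 h, then alamarBlue was added as read-out.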

MCF7 [2] = experiment: Cytotoxicity against human MCF7 cells assessed as growth inhibition at 5 uM after 72 hrs by alamar blue assay; assay type: functional; settings: for inhibition of growth at 5 µM: MCF7, 72 h, read-out: GI
A549 = experiment: Growth inhibition in human A549 cells after 72 hrs by alamar blue assay; assay type: functional; settings: A549, 72 h
How it was run: (§1)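 Cells harvested from exponential-phase culture and resuspended at 10⁵ cells/mL in growth medium with 10% FBS (RPMI1640, EMEM or DMEM; the DMEM also held penicillin, streptomycin and hygromycin), seeded in 96-well plates. Compounds from 10 mM DMSO stocks added in fresh medium across varying concentrations. Cultures grown a further 72 h, then alamarBlue added as read-out.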

DU-145 = experiment: Growth inhibition in human DU145 cells after 72 hrs by alamar blue assay; assay type: functional; settings: DU-145, 72 h; how it was run: as §1
[3] = Inhibition of TNFalpha-induced NF-kappaB activation in human A549 cells after 30 mins by luciferase reporter gene assay; assay type: cell-based; settings: A549, 0.5 h
How it was run: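 A549/NF-κB-luc reporter cells trypsinized, seeded at 5000 cells/well and left 24 h to attach. Compound in complete growth medium added 30 min before TNF-α (1:667 dilution in 1× PBS). After a further 7 h, Bright-Glo luciferin reagent added and luciferase activity read 2 min later.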

SMILES | GI50 (MCF7 [1]) | growth inhibition (GI) (MCF7 [2]) | further results
COc1cc2c3c(c4cc(OC)c(OC)cc4c2cc1OC)CN1CCC[C@@H]1C3 [TYLOPHORINE] | 0.032 µM |  | 
COc1cc2c3c(c4cc(OC)c(OC)cc4c2cc1OC)CN(Cc1ccccc1)CC3 |  | inactive | 
COc1cc2c3c(c4cc(OC)c(OC)cc4c2cc1OC)CN(Cc1cc(C)on1)CC3 |  | Active | 
COc1cc2c3c(c4cc(OC)c(OC)cc4c2cc1OC)CN(Cc1ccc(CO)o1)CC3 |  | Active | 
COc1cc2c3c(c4cc(OC)c(OC)cc4c2cc1OC)CN(CCN)CC3 |  | inactive | 
COc1cc2c3c(c4cc(OC)c(OC)cc4c2cc1OC)CN1CCCC1C3 (racemic) [(+/-)-TYLOPHORINE] | 0.042 µM |  | GI50 (A549): 0.045 µM; GI50 (DU-145): 0.071 µM; IC50 [3]: 0.03 µM
COc1cc2c3c(c4cc(OC)c(OC)cc4c2cc1OC)CN(Cc1ccc([N+](=O)[O-])cc1)CC3 |  | Active | 
COc1cc2c3c(c4cc(OC)c(OC)cc4c2cc1OC)CN(Cc1c(OC)cccc1OC)CC3 |  | inactive | 
COc1ccccc1CN1CCc2c(c3cc(OC)c(OC)cc3c3cc(OC)c(OC)cc23)C1 | 0.6 µM |  | GI50 (A549): 1.6 µM; GI50 (DU-145): 1.5 µM; inhibition of growth at 5 µM (MCF7 [2]): 90%; IC50 [3]: 15 µM
COc1cc2c3c(c4cc(OC)c(OC)cc4c2cc1OC)CN(Cc1cccc(OC)c1O)CC3 | 3 µM | Active | GI50 (A549): 2.1 µM; GI50 (DU-145): 2.1 µM; IC50 [3]: 18.9 µM
COc1cc2c3c(c4cc(OC)c(OC)cc4c2cc1OC)CN(Cc1ccccc1O)CC3 |  | Active | 
COc1cc2c3c(c4cc(OC)c(OC)cc4c2cc1OC)CN(C)CC3 |  |  | inhibition of growth at 5 µM (MCF7 [2]): 50%
COc1ccc(CN2CCc3c(c4cc(OC)c(OC)cc4c4cc(OC)c(OC)cc34)C2)cc1 |  | Active | 
COc1cc2c3c(c4cc(OC)c(OC)cc4c2cc1OC)CN1CCC[C@H]1C3 [(S)-TYLOPHORINE] | 0.042 µM |  | 
COc1cc2c3c(c4cc(OC)c(OC)cc4c2cc1OC)CNCC3 |  |  | inhibition of growth at 5 µM (MCF7 [2]): 50%
